# Assays:
# [1] = system: Human betaherpesvirus 5; assay: Antiviral activity against Cytomegalovirus AD169 infected in HEL cells assessed as reduction of viral plaque formation; assay type: functional, organism-based; settings: Human betaherpesvirus 5, AD169, HEL
# [2] = system: Human betaherpesvirus 5; assay: Antiviral activity against Cytomegalovirus Davis infected in HEL cells assessed as reduction of viral plaque formation; assay type: functional, organism-based; settings: Human betaherpesvirus 5, Davis
# [3] = system: Leishmania donovani; assay: Antileishmanial activity against Leishmania donovani promastigotes; assay type: functional, organism-based
# [4] = system: Human alphaherpesvirus 3; assay: Antiviral activity against thymidine kinase expressing Varicella Zoster Virus OKA infected in HEL cells assessed as reduction of viral plaque formation; assay type: functional, organism-based; settings: Human alphaherpesvirus 3, OKA
# [5] = system: Human alphaherpesvirus 3; assay: Antiviral activity against thymidine kinase deficient Varicella zoster virus 07/1 infected in HEL cells assessed as reduction of viral plaque formation; assay type: functional, organism-based; settings: Human alphaherpesvirus 3, 07/1, HEL
# [6] = Cytotoxicity against HEL cells assessed as microscopically detectable alteration of cell morphology; assay type: cell-based; settings: human
# Procedure, shortened: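 Cells are examined under the microscope after exposure. MCC is the minimum concentration that causes a microscopically detectable change in cell morphology.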
# [7] = Cytotoxicity against HEL cells assessed as reduction of cell growth; assay type: cell-based; settings: human
SMILES,EC50 [1],EC50 [2],IC50 [3],EC50 [4],EC50 [5],MCC [6],CC50 [7]
CC(=O)OC[C@H]1O[C@@H](n2cc(C(c3c(O)cc(C)n(C)c3=O)c3c(O)cc(C)n(C)c3=O)c(=O)[nH]c2=O)C[C@@H]1OC(C)=O,> 100 µM,> 100 µM,> 200 µM,47.8 µM,> 100 µM,> 100 µM,20 µM
CCn1c(C)cc2c(c1=O)C(c1cn([C@H]3C[C@H](O)[C@@H](CO)O3)c(=O)[nH]c1=O)C(C#N)=C(N)O2 (stereo not given in full),> 100 µM,> 100 µM,> 200 µM,71.2 µM,> 100 µM,> 100 µM,> 100 µM
CC(=O)OC[C@H]1O[C@@H](n2cc(C(c3c(O)cc(C)oc3=O)c3c(O)cc(C)oc3=O)c(=O)[nH]c2=O)C[C@@H]1OC(C)=O,> 100 µM,> 100 µM,> 200 µM,40.2 µM,48.6 µM,> 100 µM,3.8 µM
CC(=O)OC[C@H]1O[C@@H](n2cc(C(c3c(O)cc(C)[nH]c3=O)c3c(O)cc(C)[nH]c3=O)c(=O)[nH]c2=O)C[C@@H]1OC(C)=O,> 100 µM,> 100 µM,> 200 µM,> 100 µM,> 100 µM,> 100 µM,36.9 µM
CC(=O)OC[C@H]1O[C@@H](n2cc(C3C(C#N)=C(N)Oc4cc(C)n(C)c(=O)c43)c(=O)[nH]c2=O)C[C@@H]1OC(C)=O (stereo not given in full),> 100 µM,> 100 µM,> 200 µM,> 100 µM,> 100 µM,> 100 µM,> 100 µM
CCn1c(C)cc2c(c1=O)C(c1cn([C@H]3C[C@H](OC(C)=O)[C@@H](COC(C)=O)O3)c(=O)[nH]c1=O)C(C#N)=C(N)O2 (stereo not given in full),> 100 µM,> 100 µM,> 200 µM,> 100 µM,> 100 µM,> 100 µM,> 100 µM
Cc1cc2c(c(=O)n1C)C(c1cn([C@H]3C[C@H](O)[C@@H](CO)O3)c(=O)[nH]c1=O)C(C#N)=C(N)O2 (stereo not given in full),> 100 µM,> 100 µM,> 200 µM,74.6 µM,> 100 µM,> 100 µM,> 100 µM
Cc1cc(O)c(C(c2cn([C@H]3C[C@H](O)[C@@H](CO)O3)c(=O)[nH]c2=O)c2c(O)cc(C)oc2=O)c(=O)o1,20 µM,20 µM,> 200 µM,0.6 µM,2.62 µM,> 100 µM,1.8 µM
Cc1cc2c(c(=O)o1)C(c1cn([C@H]3C[C@H](O)[C@@H](CO)O3)c(=O)[nH]c1=O)C(C#N)=C(N)O2 (stereo not given in full),54.7 µM,54.7 µM,> 200 µM,1.8 µM,5.3 µM,> 100 µM,3.3 µM
Cc1cc(O)c(C(c2cn([C@H]3C[C@H](O)[C@@H](CO)O3)c(=O)[nH]c2=O)c2c(O)cc(C)[nH]c2=O)c(=O)[nH]1,44.7 µM,> 100 µM,43.5 µM,0.32 µM,1.66 µM,> 100 µM,2.1 µM
CC(=O)OC[C@H]1O[C@@H](n2cc(C3C(C#N)=C(N)Oc4cc(C)[nH]c(=O)c43)c(=O)[nH]c2=O)C[C@@H]1OC(C)=O (stereo not given in full),> 100 µM,> 100 µM,140 µM,100 µM,> 100 µM,> 100 µM,> 100 µM
CC(=O)OC[C@H]1O[C@@H](n2cc(C3C(C#N)=C(N)Oc4cc(C)oc(=O)c43)c(=O)[nH]c2=O)C[C@@H]1OC(C)=O (stereo not given in full),> 100 µM,> 100 µM,> 200 µM,48.1 µM,> 100 µM,> 100 µM,8.9 µM
Cc1cc(O)c(C(c2cn([C@H]3C[C@H](O)[C@@H](CO)O3)c(=O)[nH]c2=O)c2c(O)cc(C)n(C)c2=O)c(=O)n1C,54.7 µM,> 100 µM,> 200 µM,2.2 µM,16.7 µM,> 100 µM,7.7 µM
Cc1cc2c(c(=O)[nH]1)C(c1cn([C@H]3C[C@H](O)[C@@H](CO)O3)c(=O)[nH]c1=O)C(C#N)=C(N)O2 (stereo not given in full),> 100 µM,> 100 µM,10.6 µM,55.7 µM,> 100 µM,> 100 µM,> 100 µM
Nc1nc2c(ncn2COCCO)c(=O)[nH]1 [ACYCLOVIR],–,–,–,0.84 µM,–,> 1780 µM,1780 µM
Nc1ccn(C[C@@H](CO)OCP(=O)(O)O)c(=O)n1 [CIDOFOVIR],–,0.9 µM,–,–,–,> 1270 µM,175 µM
N=C(N)c1ccc(OCCCCCOc2ccc(C(=N)N)cc2)cc1 [PENTAMIDINE],–,–,6.5 µM,–,–,–,–
